Experimental data reported in ChEMBL document CHEMBL3259576, “Design and Evaluation of ω-Hydroxy Fatty Acids Containing α-GalCer Analogues for CD1d-Mediated NKT Cell Activation” (ACS Med Chem Lett, 2014).
Calls of active or inactive are those of the source.

Tests used:
Mus musculus [1] = species: Mus musculus; experiment: Stimulation of mouse CD1d-mediated IL-4 production in mouse splenocytes measured at 32 ng/ml after 72 hrs by ELISA; type: cell-based
In short: (§1)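 Mouse splenocytes were treated individually with glycolipid and cultured for 72 h. IFN-γ and IL-4 in the culture were then measured. Results are expressed as relative activity, as means ±SD of triplicates, from one representative of two independent experiments.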

RBL = experiment: Stimulation of mouse CD1d-mediated IL-2 production in DN32.D3 hybridoma cells co-cultured with mouse CD1d transfected RBL cells measured at 32 to 500 ng/ml after 16 hrs by ELISA
Mus musculus [2] = species: Mus musculus; experiment: Stimulation of mouse CD1d-mediated IFN-gamma production in C57BL/6 mouse splenocytes measured at 32 ng/ml after 72 hrs by ELISA; type: cell-based; in short: as §1
Mus musculus [3] = experiment: In vivo stimulation of mouse CD1d-mediated peak IFN-gamma production in C57BL/6 mouse serum measured at 0.5 ug, iv after 12 hrs by ELISA; type: functional, organism-based
Mus musculus [4] = experiment: In vivo stimulation of mouse CD1d-mediated peak IL4 production in C57BL/6 mouse serum measured at 0.5 ug, iv after 2 hrs by ELISA; type: functional, organism-based

Measured: Activity

CCCCCCCCCCCCCC[C@@H](O)[C@@H](O)[C@H](CO[C@H]1O[C@H](CO)[C@H](O)[C@H](O)[C@H]1O)NC(=O)CCCCCCCCCCC
active: Mus musculus [1] | RBL | Mus musculus [2]

CCCCCCCCCCCCCCCCCCCCCCCCCC(=O)N[C@@H](CO[C@H]1O[C@H](CO)[C@H](O)[C@H](O)[C@H]1O)[C@H](O)[C@H](O)CCCCCCCCCCCCCC
active: all assays above

CCCCCCCCCCCCCC[C@@H](O)[C@@H](O)[C@H](CO[C@H]1O[C@H](CO)[C@H](O)[C@H](O)[C@H]1O)NC(=O)CCCCCCCCCCCO
active: Mus musculus [1] | RBL | Mus musculus [2]

CCCCCCCCCCCCCC[C@@H](O)[C@@H](O)[C@H](CO[C@H]1O[C@H](CO)[C@H](O)[C@H](O)[C@H]1O)NC(=O)CCCCCCCCCCCCCCCO
active: Mus musculus [1] | Mus musculus [2]

CCCCCCCCCCCCCC[C@@H](O)[C@@H](O)[C@H](CO[C@H]1O[C@H](CO)[C@H](O)[C@H](O)[C@H]1O)NC(=O)CCCCCCCCCC
active: Mus musculus [1] | RBL | Mus musculus [2]

CCCCCCCCCCCCCC[C@@H](O)[C@@H](O)[C@H](CO[C@H]1O[C@H](CO)[C@H](O)[C@H](O)[C@H]1O)NC(=O)CCCCCCCCCCO
active: all assays above
